# Shown are actives, neighbours in structure and some others; about 9.2% of the full set was active somewhere.
# Dynein cargo inh = blocks dynein driven cargo transport along microtubules; 3617.4 mouse cells, GR-EGFP nuclear translocation imaging; test concentration mostly 20 µM; stimulated with dexamethasone, 1 µM; active compounds read low; z-score, hits read low; 220,000 compounds, 0.47% hits; AID 1381;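 active = plate z-score of nuclear minus cytoplasmic receptor signal below a set negative limit, without overly bright fluorescence or cell loss, cut at about -3.5 in these data, passing the limit was not always enough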;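 note: z-score of nuclear minus cytoplasmic ring GR-EGFP intensity difference per well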
#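 medium = tetracycline-free induction medium containing charcoal-stripped FBS | probe or stimulus = dexamethasone, 1.0 µM final | timing = 48 h induction, then 1 h compound, then 30 min agonist, 37 °C | detection = automated 10x imaging of fixed Hoechst-stained cells | read-out basis = nuclear versus cytoplasmic GR-EGFP signal, averaged per well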
# HCT116 PTEN-null = PTEN-deleted cell growth suppression; viability, % at 10 µM; 140,000 compounds, 1.2% hits; HCT116 PTEN-null viability, CellTiter-Glo, 60 h; active compounds read low;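 active = viability at or below a set limit, 4 SD under the median of all tested compounds, cut at about 3.7% in these data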;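 note: PTEN knockout HCT116 line with beta catenin targeted HCT116 as companion control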
# bCat KO growth = beta-catenin-lacking colon tumor cell growth suppression; 140,000 compounds, 1.5% hits; HCT116 beta-catenin knockout viability, CellTiter-Glo, 60 h; active compounds read low; viability, % at 10 µM;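 active = viability at or under a set limit, the compound median less 4 SD, cut at about 6% in these data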;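 note: 0% = Hyamine 1622 control at 20 µM and 100% = untreated cell control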
# L major viab = reduces viability of Leishmania major promastigotes. resazurin fluorescence viability. inhibition, % at 10 µM. 200,000 compounds, 9% hits. AID 1063; in the data active = inhibition above about 50%;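 note: promastigotes grown with compound for 44 hours at 28 °C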
# Autophagy mod = modulators of autophagy. calls only at 10 µM (by protocol). MEF GFP-LC3 puncta imaging; test concentration mostly 10 µM. 190,000 compounds, 0.98% hits;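 active = percentage of spot-positive cells more than 3 SD above its plate mean, without a fluorescence outlier flag or 80% toxicity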;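 note: spot-positive cell cutoff set from DMSO-treated cells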
# Starred values were filed as active, the others as inactive; i = inactive; . = not tested or not shown; + = active, no number.
SMILES,Dynein cargo inh,HCT116 PTEN-null,bCat KO growth,L major viab,Autophagy mod
Cc1cccc(Cc2ccc(Cl)nn2)c1,-0.45,.,.,2,i
COc1ccc(-n2nnnc2SCC(=O)N2C(C)CCCC2C)c(OC)c1 (stereo not given),-1.1,99,91,0,i
COCCCN(C(=S)Nc1c(C)cc(C)cc1C)C(C)c1ccccn1 (stereo not given),0.09,.,.,52*,i
CCCN(Cc1ccccc1)C(=S)Nc1cccc(C(F)(F)F)c1,1,83,81,91*,i
Nc1ccc(S(=O)(=O)Nc2nccc(/C=C/c3ccccc3F)n2)cc1,-0.048,.,.,7,i
CC(=O)c1ccc(NC(=S)NCCc2ccccn2)cc1,-0.78,93,91,71*,i
O=C(CSCCSCC(=O)c1ccco1)c1ccco1,0.24,104,101,-2,i
CCCN(CCC)c1nc(N(CCC)CCC)[nH]c(=O)n1,-0.44,.,.,57*,i
O=C1COc2ccc(C(=O)/C=C/c3ccccc3)cc2N1,-1,8,10,84*,i
COc1ccc(S(=O)(=O)N2CCCN(CCC(=O)Nc3cccc(C(F)(F)F)c3)CC2)cc1,-0.34,91,86,100*,i
O=[N+]([O-])c1cc(Cl)ccc1Oc1ccc(-c2nnco2)cc1,-0.89,.,.,5,i
Cc1cccc(-c2ncc(CN3CCN(CCC(C)C)C(CCO)C3)cn2)c1 (stereo not given),2,.,.,74*,i
COc1ccc(OCCC(=O)OCC(=O)c2ccc[nH]2)cc1,-0.87,.,.,-6,i
Nc1nc2c(s1)CCc1c-2cnn1-c1ccccc1,-6*,83,90,9,i
COc1ccc(NC(=O)N(CCCN2CCOCC2)Cc2cccnc2)c(OC)c1,0.15,.,.,7,i
COC(=O)[C@@]1(Cc2ccc(OC)cc2)[C@@H]2C(=CC(=O)[C@H]2CC(=O)C(=O)N2CCCC2)CN1C(=O)c1ccccc1,-4.7*,2.0*,1.9*,100*,i
Cc1cc(N=Cc2c(O)n(-c3ccc(C)c(C)c3)c(=O)c3ccccc23)no1,-1.2,28,33,54*,i
Nc1nnc(SCC(=O)Nc2sc3c(c2C(=O)c2ccccc2)CCCC3)s1,-0.34,78,79,57*,i
Cc1cccc2sc(NNC(=O)c3ccc(S(=O)(=O)N4CCc5ccccc5C4)cc3)nc12,2.9,5,3.7*,99*,i
Nc1ccc2nc(CCCO)[nH]c2c1,-0.93,.,.,.,.
CCOC(=O)c1ccccc1NC(=O)CN1CCC(n2nnc3cc(C(F)(F)F)ccc32)CC1,-1,.,.,.,.
COc1ccccc1C1=NOC(Cn2c(NCCOCCO)nc3c2c(=O)n(C)c(=O)n3C)C1 (stereo not given),1.3,.,.,.,.
CCN(CC)S(=O)(=O)c1ccc(-c2nnc(SCC(=O)Nc3nc(C)cs3)o2)cc1,0.86,62,61,9,i
Cc1cc(C)c(OCCN(C)C)c(Cl)c1,0.22,.,.,1,i
CN1CCC(NC(=S)NC2CC2)CC1,-0.16,.,.,-6,i
SMILES,Dynein cargo inh,HCT116 PTEN-null,bCat KO growth,L major viab,Autophagy mod
Cc1ccccc1C(=O)N1CCN(C(c2ccccc2)c2ccccc2)CC1,-0.98,.,.,.,.
CC1CCN(S(=O)(=O)c2cc([N+](=O)[O-])ccc2Cl)CC1,0.18,.,.,55*,i
COc1ccccc1N1CCN(C(CNS(=O)(=O)c2ccccc2)c2cccnc2)CC1 (stereo not given),0.33,95,100,93*,i
CCN(CCCNC(=O)CCCOc1cc(=O)n(C)c2ccccc12)Cc1ccccc1,-1,.,.,86*,i
O=C(Oc1c(Cl)cc(Cl)c2cccnc12)c1cccc([N+](=O)[O-])c1,0.52,10,4.4*,70*,i
O=C(O)CC1CCS(=O)(=O)C1 (stereo not given),0.74,95,91,-1,i
O=C(NCc1ccco1)c1ccc2ccccc2n1,2.3,.,.,-3,i
COc1ccc(C(C[N+](=O)[O-])c2c(C)cc3ccccn23)cc1 (stereo not given),-1.2,.,.,99*,i
CC(=O)C1=C(C)N2CCN=C2S1,0.57,.,.,.,.
CCC(C)(C)C(=O)Nc1ncc(S(=O)(=O)c2ccc([N+](=O)[O-])cc2)s1,0.39,57,65,81*,i
Cc1ccc(NS(=O)(=O)c2cc(C(=O)NCCSC3CCCCC3)ccc2C)cc1,-1.1,65,65,79*,i
CCOC(=O)N1CCN(S(=O)(=O)c2ccc(C(=O)NNc3nc4c(C)cccc4s3)cc2)CC1,-0.68,11,11,1,i
COCCCNCCOCCOc1ccc(Cl)cc1C(C)(C)C,1.3,1.1*,0.9*,100*,i
Clc1ccc(-c2cn(-c3ccc(Cl)cc3)c3[n+]2CCCCC3)cc1,-0.33,.,.,.,.
CC(=O)Nc1ccc(SCC(=O)c2cc(C)n(-c3ccccc3F)c2C)cc1,-0.91,66,65,81*,i
O=C(Cc1ccc([N+](=O)[O-])cc1)NCc1ccncc1,0.95,.,.,-3,i
O=C1CC(N(CCc2ccccc2)C(=S)Nc2cc(Cl)ccc2Cl)C(=O)N1c1c(Cl)cccc1Cl (stereo not given),-0.32,31,42,99*,i
COc1cc(SC#N)ccc1N=Cc1c(C)[nH]n(-c2ccc(Cl)cc2)c1=O,-0.32,93,94,32,+
N#CC(C#N)=C1C=CC=CN1/C(=C\c1ccco1)C(=O)c1ccc(Cl)cc1,-3.5,2.2*,2.4*,11,i
CN(c1ccc(C(=O)Nc2ccccc2C(F)(F)F)cc1)S(C)(=O)=O,-0.21,91,97,1,i
Cc1cc(C)c2[nH]c(=O)c(CN(Cc3nnnn3C3CCCC3)C3CCCCC3)cc2c1,-0.75,69,78,29,i
CCCOc1ccc(C2NC(=O)NC2=O)cc1 (stereo not given),0.14,100,90,-8,i
CC(C)(C)/C(O)=C/c1nc2ccccc2oc1=O,-2.6,.,.,31,i
O=C(N/N=C/c1ccc(Br)cc1)c1ccccc1-n1cccc1,-0.61,29,29,65*,i
CCOc1ccc(-c2cc(C(=O)NCCCN3CCN(CC)CC3)c3ccccc3n2)cc1,-0.32,44,42,25,i
COC(=O)c1c(NC(=O)CSc2nnc3ccccn23)sc2c1CCC2,0.14,90,87,56*,i
OCC1(Cc2ccccc2)CCCN(Cc2cnn(-c3ccccc3)c2)C1 (stereo not given),-0.052,.,.,89*,i
Cc1ccc2c(C)nc(N/C(N)=N/S(=O)(=O)c3ccc([N+](=O)[O-])cc3)nc2c1,-0.4,67,63,88*,i
COC(=O)N/N=C/c1ccc([N+](=O)[O-])o1,-0.089,71,67,99*,i
